Experimental data from ChEMBL document CHEMBL1949572, “Assessment of antiplatelet activity of 2-aminopyrimidines” (2012).

assay: Ratio of compound to aspirin for human whole blood; format: functional, Platelet

Structure (SMILES)	Ratio
COc1ccc(-c2cc(-c3ccc(Cl)cc3Cl)nc(N)n2)c(O)c1	2

assay: Antiplatelet activity in human whole blood assessed as inhibition of ADP-induced platelet aggregation at 10 ug/ml treated for 2 mins before ADP challenge measured after 6 mins by whole blood aggregometer; format: functional
Outline: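 Whole blood diluted 1:1 with pre-warmed PBS (pH 7.4) at 37 °C. Stirred at 1000 rpm until baseline reached. Test sample or control added with 2 min incubation, then ADP (10 µM final) to start aggregation. Impedance (ohms) followed for 6 min, taken from lowest point to end of interval. Blood used within 4 h of collection; controls run between samples; three runs per assay.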

Structure (SMILES)	inhibition at 10 µg/mL
COc1ccc(O)c(-c2cc(-c3ccc(F)cc3)nc(N)n2)c1	8.79%
CC(=O)Oc1ccccc1C(=O)O [ASPIRIN]	37.5%
COc1ccc(-c2cc(-c3cc(OC)ccc3O)nc(N)n2)cc1	64.3%
COc1ccc(-c2cc(-c3ccc(F)cc3)nc(N)n2)c(O)c1	64%
COc1ccc(-c2cc(-c3cccc(C)c3)nc(N)n2)c(O)c1	23.1%
COc1ccc(-c2cc(-c3ccc([N+](=O)[O-])cc3)nc(N)n2)c(O)c1	58.5%
COc1cccc(-c2cc(-c3ccc(OC)cc3O)nc(N)n2)c1	51.2%
COc1ccc(-c2cc(-c3ccc(Cl)cc3Cl)nc(N)n2)c(O)c1	77.5%
COc1ccc(O)c(-c2cc(-c3ccco3)nc(N)n2)c1	1.46%
COc1ccc(-c2cc(-c3ccccc3)nc(N)n2)c(O)c1	42.7%
CCOc1ccc(O)c(-c2cc(-c3ccccc3)nc(N)n2)c1	39.9%
COc1ccc(O)c(-c2cc(-c3ccccc3Cl)nc(N)n2)c1	55.1%
COc1ccc(-c2cc(-c3ccc(C)cc3)nc(N)n2)c(O)c1	62.8%
COc1ccc(-c2cc(-c3cccc(Cl)c3)nc(N)n2)c(O)c1	65.8%
COc1ccc(-c2cc(-c3ccc(Cl)cc3)nc(N)n2)c(O)c1	8.42%
COc1ccc(O)c(-c2cc(-c3cccc(Cl)c3)nc(N)n2)c1	66.8%
